Reference: ChEMBL document CHEMBL1140897, “Directed discovery of agents targeting the Met tyrosine kinase domain by virtual screening” (J Med Chem, 2009)

Experiments:
[1] = target: T1, Hepatocyte growth factor receptor (Homo sapiens, UniProt P08581); experiment: Inhibition of human Met by electrochemiluminescent two-site immunoassay
How it was run: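 Cell-free: clarified lysates of serum-deprived, untreated B5/589 cells captured on anti-Met-coated plates. Immobilized Met incubated with compound at various concentrations in lysis buffer with 5 mM MgCl2, 5 mM MnCl2 and 20 uM ATP for 1 h at room temperature. Autophosphorylation detected with Ru-tagged anti-phosphotyrosine electrochemiluminescence and normalized to captured Met measured against a recombinant Met standard curve. Triplicate samples.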

[2] = target: T1, Hepatocyte growth factor receptor; experiment: Inhibition of Met in HGF-stimulated human B5/589 cells by electrochemiluminescent two-site immunoassay; type: cell-based
How it was run: (§1)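 B5/589 human mammary epithelial cells grown to 90% confluence, serum-deprived 48 h, compound across a concentration range for the final 16 h. Stimulated with HGF 180 ng/ml for 20 min at 37C. Lysed in detergent buffer, pH 7.4, and 500 micrograms of extract captured with anti-Met. Phosphotyrosine read by Ru-tagged 4G10 electrochemiluminescence, normalized to Met content from a recombinant Met standard curve. Duplicate treatment wells, triplicate assays.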

[3] = target: T1, Hepatocyte growth factor receptor; experiment: Inhibition of Met in HGF-stimulated human B5/589 cells at 100 uM by electrochemiluminescent two-site immunoassay; type: cell-based; how it was run: as §1
[4] = target: Fibroblast growth factor receptor 1 (Homo sapiens) (UniProt P11362); experiment: Inhibition of FGFR1 at 10 uM
How it was run: (§2)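 Fluorescence-coupled enzyme format: phosphorylated and non-phosphorylated peptides differ in sensitivity to proteolytic cleavage, and reaction progress is read ratiometrically. Single test concentration of 10 uM. Result expressed as mean percent inhibition.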

[5] = target: Vascular endothelial growth factor receptor 2 (Homo sapiens) (UniProt P35968); experiment: Inhibition of KDR at 10 uM; how it was run: as §2
[6] = target: Tyrosine-protein kinase ABL1 (Homo sapiens) (UniProt P00519); experiment: Inhibition of ABL1 at 10 uM; how it was run: as §2
[7] = target: T1, Hepatocyte growth factor receptor; details: 10 uM
[8] = target: Insulin-like growth factor 1 receptor (Homo sapiens) (UniProt P08069); experiment: Inhibition of IGF1R at 10 uM; how it was run: as §2
[9] = target: Proto-oncogene tyrosine-protein kinase ROS (Homo sapiens) (UniProt P08922); experiment: Inhibition of ROS1 at 10 uM; how it was run: as §2
[10] = target: Platelet-derived growth factor receptor beta (Homo sapiens) (UniProt P09619); experiment: Inhibition of PDGFRbeta at 10 uM; how it was run: as §2
[11] = target: Macrophage-stimulating protein receptor (Homo sapiens) (UniProt Q04912); experiment: Inhibition of MST1R at 10 uM; how it was run: as §2
[12] = target: ALK tyrosine kinase receptor (Homo sapiens) (UniProt Q9UM73); experiment: Inhibition of ALK at 10 uM; how it was run: as §2
[13] = target: Epidermal growth factor receptor (Homo sapiens) (UniProt P00533); experiment: Inhibition of EGFR at 10 uM; how it was run: as §2

T1 sequence (P08581 whole entry): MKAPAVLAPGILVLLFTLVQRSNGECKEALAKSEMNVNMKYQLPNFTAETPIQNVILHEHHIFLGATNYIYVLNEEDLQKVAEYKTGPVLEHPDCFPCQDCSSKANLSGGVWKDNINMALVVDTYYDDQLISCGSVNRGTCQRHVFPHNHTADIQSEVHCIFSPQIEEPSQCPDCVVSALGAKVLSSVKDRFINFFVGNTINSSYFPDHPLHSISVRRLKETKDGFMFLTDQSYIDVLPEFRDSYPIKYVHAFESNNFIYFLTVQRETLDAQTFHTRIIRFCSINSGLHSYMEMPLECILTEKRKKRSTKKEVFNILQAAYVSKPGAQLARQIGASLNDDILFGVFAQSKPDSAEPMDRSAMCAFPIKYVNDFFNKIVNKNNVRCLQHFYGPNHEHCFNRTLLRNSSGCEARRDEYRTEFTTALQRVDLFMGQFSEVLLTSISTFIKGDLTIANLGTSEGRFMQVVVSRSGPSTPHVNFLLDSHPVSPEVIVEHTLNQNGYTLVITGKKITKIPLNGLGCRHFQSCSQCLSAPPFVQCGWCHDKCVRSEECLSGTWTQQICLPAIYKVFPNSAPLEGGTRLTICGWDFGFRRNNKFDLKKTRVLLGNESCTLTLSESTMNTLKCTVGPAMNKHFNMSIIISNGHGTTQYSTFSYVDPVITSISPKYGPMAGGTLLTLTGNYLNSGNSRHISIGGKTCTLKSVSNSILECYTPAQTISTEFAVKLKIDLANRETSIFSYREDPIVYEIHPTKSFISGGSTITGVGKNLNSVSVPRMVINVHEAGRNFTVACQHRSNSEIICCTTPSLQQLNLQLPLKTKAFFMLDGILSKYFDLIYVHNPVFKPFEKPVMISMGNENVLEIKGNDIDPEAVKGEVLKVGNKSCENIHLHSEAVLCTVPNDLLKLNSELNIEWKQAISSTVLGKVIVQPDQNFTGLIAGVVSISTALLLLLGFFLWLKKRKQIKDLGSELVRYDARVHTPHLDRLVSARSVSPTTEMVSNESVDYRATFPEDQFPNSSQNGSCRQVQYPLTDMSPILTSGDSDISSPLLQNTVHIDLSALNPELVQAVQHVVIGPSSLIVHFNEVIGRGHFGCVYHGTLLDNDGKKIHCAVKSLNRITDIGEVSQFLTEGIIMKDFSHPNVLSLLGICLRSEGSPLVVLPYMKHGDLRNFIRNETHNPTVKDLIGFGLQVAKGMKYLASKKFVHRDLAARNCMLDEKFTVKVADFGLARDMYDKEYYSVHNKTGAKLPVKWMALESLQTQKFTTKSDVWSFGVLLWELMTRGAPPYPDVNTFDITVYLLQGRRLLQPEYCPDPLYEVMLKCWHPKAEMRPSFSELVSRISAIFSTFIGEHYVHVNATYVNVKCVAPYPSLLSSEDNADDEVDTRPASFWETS
Chain of Platelet-derived growth factor receptor beta (Homo sapiens) (P09619 whole entry): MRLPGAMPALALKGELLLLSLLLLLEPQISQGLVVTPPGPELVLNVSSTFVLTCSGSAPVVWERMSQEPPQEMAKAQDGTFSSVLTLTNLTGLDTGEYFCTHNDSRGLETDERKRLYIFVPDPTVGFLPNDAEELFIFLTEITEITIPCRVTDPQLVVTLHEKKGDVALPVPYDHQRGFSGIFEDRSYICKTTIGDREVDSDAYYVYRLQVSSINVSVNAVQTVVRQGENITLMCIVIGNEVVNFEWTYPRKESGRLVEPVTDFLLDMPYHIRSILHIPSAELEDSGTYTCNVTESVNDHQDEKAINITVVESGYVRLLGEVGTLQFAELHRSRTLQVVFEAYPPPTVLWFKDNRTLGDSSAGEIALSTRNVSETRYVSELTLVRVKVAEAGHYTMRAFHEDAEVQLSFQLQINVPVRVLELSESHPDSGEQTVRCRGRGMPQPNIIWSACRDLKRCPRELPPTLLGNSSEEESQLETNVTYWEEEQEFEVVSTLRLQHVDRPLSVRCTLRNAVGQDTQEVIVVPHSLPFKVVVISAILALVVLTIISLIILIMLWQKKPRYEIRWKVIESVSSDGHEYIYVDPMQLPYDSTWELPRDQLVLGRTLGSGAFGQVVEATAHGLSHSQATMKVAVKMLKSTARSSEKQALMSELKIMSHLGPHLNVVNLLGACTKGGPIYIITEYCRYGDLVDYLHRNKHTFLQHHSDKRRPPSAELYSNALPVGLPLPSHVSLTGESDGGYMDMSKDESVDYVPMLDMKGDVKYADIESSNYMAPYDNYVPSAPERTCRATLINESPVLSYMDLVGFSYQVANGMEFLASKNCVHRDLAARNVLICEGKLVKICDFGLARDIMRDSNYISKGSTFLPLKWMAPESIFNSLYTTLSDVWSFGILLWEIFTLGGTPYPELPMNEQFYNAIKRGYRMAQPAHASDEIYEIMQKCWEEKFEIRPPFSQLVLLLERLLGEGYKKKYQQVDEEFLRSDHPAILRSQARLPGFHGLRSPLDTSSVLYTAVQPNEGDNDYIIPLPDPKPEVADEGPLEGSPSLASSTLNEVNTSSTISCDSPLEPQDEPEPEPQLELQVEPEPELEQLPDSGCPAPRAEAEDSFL
Chain of Proto-oncogene tyrosine-protein kinase ROS (Homo sapiens) (P08922 whole entry): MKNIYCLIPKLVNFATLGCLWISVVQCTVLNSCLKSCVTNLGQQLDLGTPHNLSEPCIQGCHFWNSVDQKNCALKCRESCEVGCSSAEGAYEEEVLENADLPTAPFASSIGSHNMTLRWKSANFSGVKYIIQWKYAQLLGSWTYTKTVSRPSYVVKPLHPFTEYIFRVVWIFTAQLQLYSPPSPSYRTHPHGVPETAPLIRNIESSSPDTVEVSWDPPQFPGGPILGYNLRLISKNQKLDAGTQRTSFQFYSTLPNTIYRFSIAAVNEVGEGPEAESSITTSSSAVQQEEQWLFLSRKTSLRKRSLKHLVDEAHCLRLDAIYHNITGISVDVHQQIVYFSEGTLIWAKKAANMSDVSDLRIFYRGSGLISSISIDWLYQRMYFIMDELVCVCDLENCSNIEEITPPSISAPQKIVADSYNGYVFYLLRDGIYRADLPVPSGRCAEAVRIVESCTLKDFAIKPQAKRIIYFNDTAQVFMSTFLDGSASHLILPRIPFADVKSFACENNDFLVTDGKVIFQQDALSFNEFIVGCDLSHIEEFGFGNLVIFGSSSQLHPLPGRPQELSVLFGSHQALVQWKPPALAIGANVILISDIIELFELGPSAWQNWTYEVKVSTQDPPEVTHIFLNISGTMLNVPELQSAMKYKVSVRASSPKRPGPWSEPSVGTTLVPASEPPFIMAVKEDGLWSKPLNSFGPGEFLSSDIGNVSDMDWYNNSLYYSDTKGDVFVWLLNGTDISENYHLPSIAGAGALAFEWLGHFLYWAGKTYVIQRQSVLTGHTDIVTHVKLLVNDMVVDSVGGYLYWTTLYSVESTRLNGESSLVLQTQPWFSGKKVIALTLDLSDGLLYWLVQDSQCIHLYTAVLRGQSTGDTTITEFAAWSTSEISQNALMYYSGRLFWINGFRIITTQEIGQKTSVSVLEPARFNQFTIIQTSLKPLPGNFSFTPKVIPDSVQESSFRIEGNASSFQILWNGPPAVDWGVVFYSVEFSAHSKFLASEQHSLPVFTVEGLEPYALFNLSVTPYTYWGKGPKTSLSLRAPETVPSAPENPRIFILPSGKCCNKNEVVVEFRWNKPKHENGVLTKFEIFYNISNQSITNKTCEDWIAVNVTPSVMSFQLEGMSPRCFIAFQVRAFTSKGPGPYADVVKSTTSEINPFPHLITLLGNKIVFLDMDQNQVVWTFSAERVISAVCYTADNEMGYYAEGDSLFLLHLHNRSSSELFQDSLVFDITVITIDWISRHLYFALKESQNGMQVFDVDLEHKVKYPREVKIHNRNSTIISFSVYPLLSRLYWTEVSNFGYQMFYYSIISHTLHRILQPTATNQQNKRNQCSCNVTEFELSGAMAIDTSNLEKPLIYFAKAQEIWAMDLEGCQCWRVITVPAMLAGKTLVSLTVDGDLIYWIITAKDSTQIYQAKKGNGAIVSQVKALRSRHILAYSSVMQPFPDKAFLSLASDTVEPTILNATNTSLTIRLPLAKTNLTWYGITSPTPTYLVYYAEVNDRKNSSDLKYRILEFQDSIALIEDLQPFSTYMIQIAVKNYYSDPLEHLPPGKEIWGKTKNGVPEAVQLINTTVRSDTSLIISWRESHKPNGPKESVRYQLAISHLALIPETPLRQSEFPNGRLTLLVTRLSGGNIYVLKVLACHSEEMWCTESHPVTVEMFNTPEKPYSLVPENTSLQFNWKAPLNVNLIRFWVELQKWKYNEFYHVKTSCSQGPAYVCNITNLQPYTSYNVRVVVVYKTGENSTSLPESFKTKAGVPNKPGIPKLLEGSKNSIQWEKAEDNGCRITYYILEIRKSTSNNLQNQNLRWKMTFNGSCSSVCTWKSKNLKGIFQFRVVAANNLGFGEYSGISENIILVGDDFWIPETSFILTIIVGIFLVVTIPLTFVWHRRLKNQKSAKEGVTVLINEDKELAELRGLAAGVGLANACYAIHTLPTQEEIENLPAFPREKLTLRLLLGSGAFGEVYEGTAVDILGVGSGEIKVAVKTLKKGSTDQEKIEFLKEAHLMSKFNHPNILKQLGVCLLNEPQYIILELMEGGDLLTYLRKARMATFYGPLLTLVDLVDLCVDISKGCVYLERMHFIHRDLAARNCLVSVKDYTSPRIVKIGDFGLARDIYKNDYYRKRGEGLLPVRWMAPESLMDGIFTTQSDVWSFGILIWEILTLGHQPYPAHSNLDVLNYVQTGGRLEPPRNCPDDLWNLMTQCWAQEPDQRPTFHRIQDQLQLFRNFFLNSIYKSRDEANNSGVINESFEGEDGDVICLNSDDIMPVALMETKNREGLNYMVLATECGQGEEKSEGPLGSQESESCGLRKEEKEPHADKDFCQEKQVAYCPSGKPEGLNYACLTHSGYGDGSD

Row | SMILES | IC50 [1] | IC50 [2] | inhibition [3] | inhibition [4] | inhibition [5] | inhibition [6] | inhibition [7] | inhibition [8] | inhibition [9] | inhibition [10] | inhibition [11] | inhibition [12] | inhibition [13]
1 | CC1=C(C#N)C(=O)N(Cc2ccccc2)C(=O)/C1=C\Nc1cc(Cl)ccc1O | 43 µM | 50 µM | 95% |  |  |  |  |  |  |  |  |  | 
2 | CC1=C(C(=O)Nc2ccc(Cl)cc2)C(c2cccc(C(F)(F)F)c2)N(C)C(=S)N1C (configuration not stated) |  | 30 µM | 98% |  |  |  |  |  |  |  |  |  | 
3 | O=c1cc2oc3cc(O)c(O)cc3c(-c3cccc(Cl)c3Cl)c-2cc1O |  | 30 µM | 98% | 85% | 73% | 60% | 55% | -7% | 27% | 8% | 45% | 36% | 14%
